From ChEMBL document CHEMBL1122365, “Substituted 1,4-naphthoquinones vs. the ascitic sarcoma 180 of mice” (J Med Chem, 1983) come the findings set out here.

Series [1] concerns Mus musculus. In words: Maximum survival by an optimum dose at 7 mg/kg in treated to that of untreated mice. It is filed as functional.
Series [2] is described as follows: Tested for acute toxicity which is the single dose given intraperitoneally that will kill one-half of the mice within 5 days. Type of series: organism-based. The settings on record: mouse, in vivo, ip.
Series [3] is described as follows: Effective dose that would give a 25% increase in the survival time against the ascitic sarcoma 180 in mice. Type of series: functional, Mus musculus. An outline of the steps: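 Swiss mice given 10⁶ ascitic sarcoma 180 cells ip on day 0, then one ip dose of compound daily on days 1-3, with several dose levels. T/C is the mean survival of treated mice over the survival of untreated mice. ED25 is the daily dose giving T/C = 125%, interpolated or extrapolated from a semilog plot of T/C vs. log dose.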

Series [4] is described as follows: Partition coefficient (logP). Type of series: physicochemical. To be noted: octanol/water. The gist of the method: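 Shake-flask method: four samples per compound (1.50–20.0 mg) each equilibrated between known volumes of 1-octanol and water. Solute concentration measured spectroscopically in the water phase; octanol-phase concentration taken by difference. Partition coefficient is the ratio of the two concentrations.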

Series [5] can be described thus: Solubility in water was determined. It is filed as physicochemical.
Series [6] has as its system Mus musculus. Nature of the series: Maximum survival by an optimum dose at 4 mg/kg in treated to that of untreated mice. Type of series: functional.
Series [7] relates to Mus musculus. In words: Maximum survival by an optimum dose at 80 mg/kg in treated to that of untreated mice. It is filed as functional.
Series [8] has as its system Mus musculus. Nature of the series: Maximum survival by an optimum dose at 3 mg/kg in treated to that of untreated mice. It is filed as functional.
For series [9], the system named is Mus musculus. Nature of the series: Maximum survival by an optimum dose at 20 mg/kg in treated to that of untreated mice. Type of series: functional.
In series [10] the test system is Mus musculus. In words: Maximum survival by an optimum dose at 100 mg/kg in treated to that of untreated mice. It is filed as functional.
For series [11], the system named is Mus musculus. In words: Maximum survival by an optimum dose at 60 mg/kg in treated to that of untreated mice. Type of series: functional.
Series [12] concerns Mus musculus. Nature of the series: Maximum survival by an optimum dose at 6 mg/kg in treated to that of untreated mice. Type of series: functional.
Series [13] deals with Mus musculus. In words: Maximum survival by an optimum dose at 25 mg/kg in treated to that of untreated mice. It is filed as functional.
In series [14] the test system is Mus musculus. Nature of the series: Maximum survival by an optimum dose at 30 mg/kg in treated to that of untreated mice. It is filed as functional.
The mark [15] stands for this setting: Mus musculus, Sarcoma-180, read-out: ED25.

In brackets after ≈: the same amount, converted by molar mass.

In series [1], `CCCOC1=C(Cl)C(=O)c2ccccc2C1=O` gave an Optimal dose of 271%. The LD50 at 120 h in series [2] was determined as 20 mg/kg. The figures for the ED25 in series [3] and in series [3] (setting [15]) were 0.01 mmol/kg and 2.45 mg/kg, respectively. In addition, the logP in series [4] (read-out: logP) worked out at 2.95.

In turn, `CC(=O)NC1=C(Cl)C(=O)c2ccccc2C1=O` returned a solubility in [5] of 106 µg/mL (≈ 425 µM). In series [6], this compound showed an Optimal dose of 284%. In series [2], this compound showed an LD50 at 120 h of 11 mg/kg. The ED25 in [3] is 0.01 mmol/kg; in series [3] (setting [15]), 2.97 mg/kg. For the same compound, in [4] (read-out: logP), the logP stood at 1.42.

Compound `O=C1C(Cl)=C(Nc2ccccc2)C(=O)c2ccccc21` displayed a solubility in series [5] of 2.4 µg/mL (≈ 8.46 µM). This compound yielded an Optimal dose in [7] of 117%. The same compound gave an LD50 at 120 h in [2] of 1600 mg/kg. The ED25 in series [3] was 0.331 mmol/kg; in [3] (setting [15]), 94 mg/kg. Also, the log partition coefficient (logP) in series [4] was found to be 4.04.

In [5], `CCOC1=C(Cl)C(=O)c2ccccc2C1=O` yielded a solubility of 34.1 µg/mL (≈ 144 µM). This compound gave an Optimal dose in series [8] of 230%. The compound also yielded an LD50 at 120 h in series [2] of 16 mg/kg. Besides, the ED25 in [3] was 0.008 mmol/kg; in series [3] (setting [15]) it was 1.97 mg/kg. Also, the log partition coefficient (logP) in series [4] (read-out: logP) stood at 2.61.

In turn, `NC1=C(Cl)C(=O)c2ccccc2C1=O` registered a solubility in series [5] of 37.7 µg/mL (≈ 182 µM). In series [9], this compound returned an Optimal dose of 112%. The compound further had an LD50 at 120 h in series [2] of 800 mg/kg. The ED25 in [3] came out at 0.123 mmol/kg; in series [3] (setting [15]), 25.5 mg/kg. Moreover, the logP in series [4] (read-out: logP) stood at 2.08.

In [5], `O=C1C(=O)c2ccccc2C(O)=C1C1CCCC1` displayed a solubility of 9.5 µg/mL (≈ 39.2 µM). This compound also gave an Optimal dose in series [10] of 116%. This compound showed an LD50 at 120 h in [2] of 400 mg/kg. Moreover, the ED25 in [3] worked out at 0.582 mmol/kg; in [3] (setting [15]) it was 141 mg/kg. In series [4] (read-out: logP), the logP is 2.69.

Take `COC1=C(Cl)C(=O)c2ccccc2C1=O`: in [5], the concentration in solution (solubility) came to 39.3 µg/mL (≈ 177 µM). In series [6], this compound showed an Optimal dose of 315%. Further, the LD50 at 120 h in series [2] was 14 mg/kg. Further, the ED25 worked out at 0.011 mmol/kg in series [3] and 2.49 mg/kg in [3] (setting [15]). The logP in series [4] (read-out: logP) amounted to 2.15.

Consider `COC1=CC(=O)c2ccccc2C1=O` [2-Methoxy-1,4-naphthoquinone], for which the solubility in [5] was 31.3 µg/mL (≈ 166 µM). In addition, the Optimal dose in series [11] is listed as 154%. This compound also displayed an LD50 at 120 h in [2] of 320 mg/kg. Besides, the ED25 in [3] is 0.262 mmol/kg; in series [3] (setting [15]), 49.3 mg/kg. The logP in series [4] (read-out: logP) stood at 1.59.

In series [12], `O=C1C(Cl)=C(Cl)C(=O)c2ccccc21` [Dichlon] yielded an Optimal dose of 189%. Besides, the ED25 in series [3] was found to be 0.022 mmol/kg; in series [3] (setting [15]), 4.89 mg/kg. Moreover, the logP in series [4] (read-out: logP) stood at 3.16.

Compound `O=C1C=C(O)C(=O)c2ccccc21` [LAWSONE] came in with a solubility in [5] of 255 µg/mL (≈ 1460 µM). In series [13], this compound returned an Optimal dose of 104%. Further, the LD50 at 120 h in [2] was 100 mg/kg. Further, the ED25 amounted to 0.19 mmol/kg in [3] and 33 mg/kg in series [3] (setting [15]). Besides, the logP in series [4] (read-out: logP) was found to be 1.07.

On to `CC1=CC(=O)c2ccccc2C1=O` [MENADIONE], for which the solubility in [5] came to 10.6 µg/mL (≈ 61.6 µM). This compound registered an Optimal dose in series [14] of 126%. For the same compound, the LD50 at 120 h in series [2] came to 150 mg/kg. For the same compound, the ED25 was 0.174 mmol/kg in series [3] and 30 mg/kg in series [3] (setting [15]). Moreover, the logP in series [4] (read-out: logP) worked out at 2.25.

Turning to `O=C1C=CC(=O)c2ccccc21` [NAPHTHOQUINONE], in series [5], the concentration in solution (solubility) was 89.4 µg/mL (≈ 565 µM). In series [8], this compound yielded an Optimal dose of 347%. Further, in series [2], the LD50 at 120 h was determined as 5.5 mg/kg. In addition, the ED25 in [3] stood at 0.012 mmol/kg; in series [3] (setting [15]) it was 1.9 mg/kg. The logP in series [4] (read-out: logP) stood at 1.74.

As usually defined, the LD50 is the dose expected to kill half of the subjects tested. Usually logP stands for a log measure of how a compound divides between an organic and an aqueous phase. One may read the solubility as the dissolved amount per volume that the medium holds.
